# Columns and labels:
# Escherichia coli [1] = assay: Antimicrobial activity against ESBL producing Escherichia coli 321 isolate infected thigh infection model ICR mouse; type: functional, Thigh muscle
# Outline: (§1)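 Female ICR mice (~25 g) were made neutropenic with cyclophosphamide ip (150 and 100 mg/kg, days −4 and −1) and renally impaired with uranyl nitrate 5 mg/kg ip (day −3). Each thigh got 0.1 ml of 10^5 CFU/ml (or 10^7 for high inoculum) im 2 h pre-therapy. Human-simulated regimens were given sc, three mice per group, for 24 h. Efficacy was the log10 CFU/thigh change versus 0-h controls.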
# Escherichia coli [2] = assay: Antimicrobial activity against ESBL producing Escherichia coli 310 isolate infected thigh infection model ICR mouse; type: functional, Thigh muscle; outline: as §1
# Escherichia coli [3] = assay: Antimicrobial activity against ESBL producing Escherichia coli 312 isolate; type: functional
# Escherichia coli [4] = assay: Antimicrobial activity against ESBL producing Escherichia coli 318 isolate infected thigh infection model ICR mouse; type: functional, Thigh muscle; outline: as §1
# Escherichia coli [5] = assay: Antimicrobial activity against ESBL producing Escherichia coli 285 isolate; type: functional
# Escherichia coli [6] = assay: Antimicrobial activity against ESBL producing Escherichia coli 311 isolate infected thigh infection model ICR mouse; type: functional, Thigh muscle; outline: as §1
# Klebsiella pneumoniae [7] = assay: Antimicrobial activity against ESBL producing Klebsiella pneumoniae 255 isolate infected thigh infection model ICR mouse; type: functional, Thigh muscle; outline: as §1
# Klebsiella pneumoniae [8] = assay: Bacteriostasis activity against ESBL producing Klebsiella pneumonia 262 isolate at up to 1.5 ug/ml; type: functional
# Klebsiella pneumoniae [9] = assay: Antimicrobial activity against ESBL producing Klebsiella pneumoniae 254 isolate; type: functional
# Klebsiella pneumoniae [10] = assay: Antimicrobial activity against ESBL producing Klebsiella pneumoniae 225 isolate; type: functional
# Escherichia coli [11] = assay: Antimicrobial activity against ESBL producing Escherichia coli 311 isolate; type: functional
# Klebsiella pneumoniae [12] = assay: Antimicrobial activity against ESBL producing Klebsiella pneumoniae 257 isolate; type: functional
# Escherichia coli [13] = assay: Antimicrobial activity against Escherichia coli 120 isolate; type: functional
# Klebsiella pneumoniae [14] = assay: Antimicrobial activity against ESBL producing Klebsiella pneumoniae 101 isolate; type: functional
# Escherichia coli [15] = assay: Antimicrobial activity against ESBL producing Escherichia coli 130 isolate infected thigh infection model ICR mouse; type: functional, Thigh muscle; outline: as §1
# Escherichia coli [16] = assay: Antimicrobial activity against ESBL producing Escherichia coli 322 isolate; type: functional
# Escherichia coli [17] = assay: Antimicrobial activity against Escherichia coli ATCC 25922 isolate infected thigh infection model ICR mouse; type: functional, Thigh muscle; outline: as §1
# Klebsiella pneumoniae [18] = assay: Antimicrobial activity against ESBL producing Klebsiella pneumoniae 256 isolate infected thigh infection model ICR mouse; type: functional, Thigh muscle; outline: as §1
# Klebsiella pneumoniae [19] = assay: Antimicrobial activity against ESBL producing Klebsiella pneumoniae 60 isolate infected thigh infection model ICR mouse; type: functional, Thigh muscle; outline: as §1
# Klebsiella pneumoniae [20] = assay: Antimicrobial activity against ESBL producing Klebsiella pneumoniae 262 isolate; type: functional
# Klebsiella pneumoniae [21] = assay: Antimicrobial activity against ESBL producing Klebsiella pneumoniae 266 isolate; type: functional
# Escherichia coli [22] = assay: Antimicrobial activity against ESBL producing Escherichia coli 133 isolate infected thigh infection model ICR mouse; type: functional, Thigh muscle; outline: as §1
# Escherichia coli [23] = assay: Antimicrobial activity against ESBL producing Escherichia coli 310 isolate; type: functional
# Klebsiella pneumoniae [24] = assay: Antimicrobial activity against ESBL producing Klebsiella pneumoniae 260 isolate infected thigh infection model ICR mouse; type: functional, Thigh muscle; outline: as §1
# Klebsiella pneumoniae [25] = assay: Antimicrobial activity against ESBL producing Klebsiella pneumoniae 266 isolate infected thigh infection model ICR mouse; type: functional, Thigh muscle; outline: as §1
# Klebsiella pneumoniae [26] = assay: Antimicrobial activity against ESBL producing Klebsiella pneumoniae 264 isolate infected thigh infection model ICR mouse; type: functional, Thigh muscle; outline: as §1
# Escherichia coli [27] = assay: Antimicrobial activity against ESBL producing Escherichia coli 312 isolate infected thigh infection model ICR mouse; type: functional, Thigh muscle; outline: as §1
# Klebsiella pneumoniae [28] = assay: Antimicrobial activity against ESBL producing Klebsiella pneumoniae 270 isolate infected thigh infection model ICR mouse; type: functional, Thigh muscle; outline: as §1
# Klebsiella pneumoniae [29] = assay: Antimicrobial activity against ESBL producing Klebsiella pneumoniae 257 isolate infected thigh infection model ICR mouse; type: functional, Thigh muscle; outline: as §1
# Klebsiella pneumoniae [30] = assay: Activity against ESBL producing Klebsiella pneumonia 262 isolate at up to 4 ug/ml; type: functional
# Escherichia coli [31] = assay: Antimicrobial activity against Escherichia coli ATCC 25922 isolate; type: functional
# Escherichia coli [32] = assay: Antimicrobial activity against ESBL producing Escherichia coli 320 isolate; type: functional
# Klebsiella pneumoniae [33] = assay: Antimicrobial activity against ESBL producing Klebsiella pneumoniae 264 isolate; type: functional
# Klebsiella pneumoniae [34] = assay: Antimicrobial activity against ESBL producing Klebsiella pneumoniae 261 isolate; type: functional
# Klebsiella pneumoniae [35] = assay: Antimicrobial activity against ESBL producing Klebsiella pneumoniae 263 isolate infected thigh infection model ICR mouse; type: functional, Thigh muscle; outline: as §1
# Escherichia coli [36] = assay: Antimicrobial activity against ESBL producing Escherichia coli 243 isolate infected thigh infection model ICR mouse; type: functional, Thigh muscle; outline: as §1
# Escherichia coli [37] = assay: Antimicrobial activity against ESBL producing Escherichia coli 320 isolate infected thigh infection model ICR mouse; type: functional, Thigh muscle; outline: as §1
# Klebsiella pneumoniae [38] = assay: Antimicrobial activity against ESBL producing Klebsiella pneumoniae 260 isolate; type: functional
# Klebsiella pneumoniae [39] = assay: Antimicrobial activity against ESBL producing Klebsiella pneumoniae 258 isolate; type: functional
# Klebsiella pneumoniae [40] = assay: Antimicrobial activity against ESBL producing Klebsiella pneumoniae 263 isolate; type: functional
# Escherichia coli [41] = assay: Antimicrobial activity against ESBL producing Escherichia coli 322 isolate infected thigh infection model ICR mouse; type: functional, Thigh muscle; outline: as §1
# Escherichia coli [42] = assay: Antimicrobial activity against ESBL producing Escherichia coli 133 isolate; type: functional
# Klebsiella pneumoniae [43] = assay: Antimicrobial activity against ESBL producing Klebsiella pneumoniae 259 isolate infected thigh infection model ICR mouse; type: functional, Thigh muscle; outline: as §1
# Klebsiella pneumoniae [44] = assay: Antimicrobial activity against ESBL producing Klebsiella pneumoniae 261 isolate infected thigh infection model ICR mouse; type: functional, Thigh muscle; outline: as §1
# Klebsiella pneumoniae [45] = assay: Antimicrobial activity against ESBL producing Klebsiella pneumoniae 60 isolate; type: functional
# Klebsiella pneumoniae [46] = assay: Antimicrobial activity against ESBL producing Klebsiella pneumoniae 259 isolate; type: functional
# Escherichia coli [47] = assay: Antimicrobial activity against ESBL producing Escherichia coli 321 isolate; type: functional
# Klebsiella pneumoniae [48] = assay: Antimicrobial activity against ESBL producing Klebsiella pneumoniae 255 isolate; type: functional
# Escherichia coli [49] = assay: Antimicrobial activity against ESBL producing Escherichia coli 315 isolate; type: functional
# Escherichia coli [50] = assay: Antimicrobial activity against Escherichia coli 120 isolate infected thigh infection model ICR mouse; type: functional, Thigh muscle; outline: as §1
# Klebsiella pneumoniae [51] = assay: Antimicrobial activity against ESBL producing Klebsiella pneumoniae 265 isolate; type: functional
# Klebsiella pneumoniae [52] = assay: Antimicrobial activity against ESBL producing Klebsiella pneumoniae 258 isolate infected thigh infection model ICR mouse; type: functional, Thigh muscle; outline: as §1
# Escherichia coli [53] = assay: Antimicrobial activity against ESBL producing Escherichia coli 243 isolate; type: functional
# Escherichia coli [54] = assay: Antimicrobial activity against ESBL producing Escherichia coli 118 isolate; type: functional
# Escherichia coli [55] = assay: Antimicrobial activity against ESBL producing Escherichia coli 130 isolate; type: functional
# Klebsiella pneumoniae [56] = assay: Antimicrobial activity against ESBL producing Klebsiella pneumoniae 262 isolate infected thigh infection model ICR mouse; type: functional, Thigh muscle; outline: as §1
# Klebsiella pneumoniae [57] = assay: Antimicrobial activity against ESBL producing Klebsiella pneumoniae 101 isolate infected thigh infection model ICR mouse; type: functional, Thigh muscle; outline: as §1
# Klebsiella pneumoniae [58] = assay: Antimicrobial activity against ESBL producing Klebsiella pneumoniae 256 isolate; type: functional
# Klebsiella pneumoniae [59] = assay: Antimicrobial activity against ESBL producing Klebsiella pneumoniae 225 isolate infected thigh infection model ICR mouse; type: functional, Thigh muscle; outline: as §1
# Klebsiella pneumoniae [60] = assay: Antimicrobial activity against ESBL producing Klebsiella pneumoniae 265 isolate infected thigh infection model ICR mouse; type: functional, Thigh muscle; outline: as §1
# Klebsiella pneumoniae [61] = assay: Antimicrobial activity against ESBL producing Klebsiella pneumoniae 230 isolate infected thigh infection model ICR mouse; type: functional, Thigh muscle; outline: as §1
# Klebsiella pneumoniae [62] = assay: Antimicrobial activity against ESBL producing Klebsiella pneumoniae 268 isolate infected thigh infection model ICR mouse; type: functional, Thigh muscle; outline: as §1
# Klebsiella pneumoniae [63] = assay: Antimicrobial activity against ESBL producing Klebsiella pneumoniae 270 isolate; type: functional
# Klebsiella pneumoniae [64] = assay: Antimicrobial activity against ESBL producing Klebsiella pneumoniae 254 isolate infected thigh infection model ICR mouse; type: functional, Thigh muscle; outline: as §1
# Escherichia coli [65] = assay: Antimicrobial activity against ESBL producing Escherichia coli 285 isolate infected thigh infection model ICR mouse; type: functional, Thigh muscle; outline: as §1
# Escherichia coli [66] = assay: Antimicrobial activity against ESBL producing Escherichia coli 315 isolate infected thigh infection model ICR mouse; type: functional, Thigh muscle; outline: as §1
# Klebsiella pneumoniae [67] = assay: Antimicrobial activity against ESBL producing Klebsiella pneumoniae 268 isolate; type: functional
# Klebsiella pneumoniae [68] = assay: Antimicrobial activity against ESBL producing Klebsiella pneumoniae 230 isolate; type: functional
compound,measurement,setting,value
C[C@@H](O)[C@H]1C(=O)N2C(C(=O)O)=C(S[C@@H]3CN[C@H](C(=O)Nc4cccc(C(=O)O)c4)C3)[C@H](C)[C@H]12,fT>MIC,Escherichia coli [1],90%
same,fT>MIC,Escherichia coli [2],67%
same,MIC,Escherichia coli [3],0.19 µg/mL
same,fT>MIC,Escherichia coli [4],90%
same,MIC,Escherichia coli [5],0.023 µg/mL
same,fT>MIC,Escherichia coli [6],10%
same,fT>MIC,Klebsiella pneumoniae [7],20%
same,MIC,Klebsiella pneumoniae [8],1.5 µg/mL
same,MIC,Klebsiella pneumoniae [9],16 µg/mL
same,MIC,Klebsiella pneumoniae [10],0.016 µg/mL
same,MIC,Escherichia coli [11],4 µg/mL
same,MIC,Klebsiella pneumoniae [12],16 µg/mL
same,MIC,Escherichia coli [13],0.03 µg/mL
same,MIC,Klebsiella pneumoniae [14],0.094 µg/mL
same,fT>MIC,Escherichia coli [15],30%
same,MIC,Escherichia coli [16],0.012 µg/mL
same,fT>MIC,Escherichia coli [17],93%
same,fT>MIC,Klebsiella pneumoniae [18],0%
same,fT>MIC,Klebsiella pneumoniae [19],90%
same,MIC,Klebsiella pneumoniae [20],64 µg/mL
same,MIC,Klebsiella pneumoniae [21],8 µg/mL
same,fT>MIC,Escherichia coli [22],23%
same,MIC,Escherichia coli [23],0.064 µg/mL
same,fT>MIC,Klebsiella pneumoniae [24],30%
same,fT>MIC,Klebsiella pneumoniae [25],0%
same,fT>MIC,Klebsiella pneumoniae [26],10%
same,fT>MIC,Escherichia coli [27],53%
same,fT>MIC,Klebsiella pneumoniae [28],40%
same,fT>MIC,Klebsiella pneumoniae [29],0%
same,MIC,Klebsiella pneumoniae [30],4 µg/mL
same,MIC,Escherichia coli [31],0.008 µg/mL
same,MIC,Escherichia coli [32],0.5 µg/mL
same,MIC,Klebsiella pneumoniae [33],4 µg/mL
same,MIC,Klebsiella pneumoniae [34],128 µg/mL
same,fT>MIC,Klebsiella pneumoniae [35],0%
same,fT>MIC,Escherichia coli [36],67%
same,fT>MIC,Escherichia coli [37],40%
same,MIC,Klebsiella pneumoniae [38],1 µg/mL
same,MIC,Klebsiella pneumoniae [39],16 µg/mL
same,MIC,Klebsiella pneumoniae [40],8 µg/mL
same,fT>MIC,Escherichia coli [41],90%
same,MIC,Escherichia coli [42],1.5 µg/mL
same,fT>MIC,Klebsiella pneumoniae [43],0%
same,fT>MIC,Klebsiella pneumoniae [44],0%
same,MIC,Klebsiella pneumoniae [45],0.012 µg/mL
same,MIC,Klebsiella pneumoniae [46],16 µg/mL
same,MIC,Escherichia coli [47],0.012 µg/mL
same,MIC,Klebsiella pneumoniae [48],2 µg/mL
same,MIC,Escherichia coli [49],0.032 µg/mL
same,fT>MIC,Escherichia coli [50],77%
same,MIC,Klebsiella pneumoniae [51],0.5 µg/mL
same,fT>MIC,Klebsiella pneumoniae [52],0%
same,MIC,Escherichia coli [53],0.064 µg/mL
same,MIC,Escherichia coli [54],0.012 µg/mL
same,MIC,Escherichia coli [55],1 µg/mL
same,fT>MIC,Klebsiella pneumoniae [56],0%
same,fT>MIC,Klebsiella pneumoniae [57],60%
same,MIC,Klebsiella pneumoniae [58],32 µg/mL
same,fT>MIC,Klebsiella pneumoniae [59],87%
same,fT>MIC,Klebsiella pneumoniae [60],40%
same,fT>MIC,Klebsiella pneumoniae [61],60%
same,fT>MIC,Klebsiella pneumoniae [62],47%
same,MIC,Klebsiella pneumoniae [63],0.5 µg/mL
same,fT>MIC,Klebsiella pneumoniae [64],0%
same,fT>MIC,Escherichia coli [65],80%
same,fT>MIC,Escherichia coli [66],77%
same,MIC,Klebsiella pneumoniae [67],0.25 µg/mL
same,MIC,Klebsiella pneumoniae [68],0.094 µg/mL
